3 compounds from ChEMBL document CHEMBL1773040, “Briarane diterpenes diminish COX-2 expression in human colon adenocarcinoma cells” (2011) can be followed below.

The test system of one experiment is RAW264.7. The experiment in a line: Decrease in PMA-induced COX-2 mRNA expression in mouse RAW264.7 cells at 5 to 15 uM after 24 hrs by PCR analysis. In kind it is functional, cell-based. The method, boiled down: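 RAW 264.7 monolayers stimulated with PMA and co-incubated with compound (0–15 μM) for 24 h. Total RNA isolated; equal RNA amounts reverse-transcribed to cDNA. COX-2 fragments amplified by PCR: 94 C 3 min, then 35 cycles of 94 C 30 s, 56 C 1 min, 78 C 30 s. GAPDH served as reference.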

In experiment [1] the test system is Caco-2. Description: Decrease in PMA-induced COX-2 mRNA expression in human Caco2 cells at 5 to 15 uM after 24 hrs by PCR analysis. The format is functional, cell-based.
For experiment [2], the system named is Caco-2. Description: Cytotoxicity against human Caco2 cells assessed as decrease in cell viability at 5 to 30 uM after 24 hrs by trypan blue exclusion assay. In kind it is functional, cell-based. In a few lines:
(§1)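 Caco-2 cells kept in MEM with 10% heat-inactivated FBS, penicillin G and streptomycin at 37 C, 5% CO2. Compounds given from a 5 mg/mL DMSO stock; exponentially growing cells seeded in complete medium with compound for 24 h. Floating and adherent cells pooled, mixed with 0.4% trypan blue, and stained/unstained cells counted by hemacytometer. Each experiment run three times.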

Experiment [3] relates to Caco-2. Description: Cytotoxicity against human Caco2 cells assessed as decrease in cell viability at 30 uM after 24 hrs by trypan blue exclusion assay. In kind it is functional. The method, boiled down:
as §1

Experiment [4] relates to Caco-2. The experiment in a line: Decrease in PMA-induced COX-2 mRNA expression in human Caco2 cells at 10 to 15 uM after 24 hrs by PCR analysis. In kind it is functional, cell-based.
In experiment [5] the test system is Caco-2. Description: Cytotoxicity against human Caco2 cells assessed as decrease in cell viability at 20 uM after 24 hrs by trypan blue exclusion assay. In kind it is functional. In a few lines:
as §1

Experiment [6] concerns Caco-2. The experiment in a line: Cytotoxicity against human Caco2 cells assessed as decrease in cell viability at 15 uM after 24 hrs by trypan blue exclusion assay. In kind it is functional. The method, boiled down: as §1

Calls of active or inactive are those of the source. The rule behind the calls is not given here.

As to `CC(=O)O[C@@H]1C[C@H](O)[C@@]2(C)C=C[C@@H](OC(C)=O)[C@@](C)(O)[C@@H]2[C@H](OC(C)=O)[C@]23O[C@@]2(C)C(=O)O[C@H]3/C=C\1C` [BRIALALEPOLIDE A], the outcome with RAW264.7 and in the experiment with Caco-2 [1] was inactive. For the same compound, the Activity result in the experiment on Caco-2 [2] was “Dose-dependent effect”; in the experiment on Caco-2 [3], 50%.

On to `CCCCCC(=O)O[C@@H]1C[C@H](O)[C@@]2(C)C=C[C@@H](OC(C)=O)[C@@](C)(O)[C@@H]2[C@H](OC(C)=O)[C@]23O[C@@]2(C)C(=O)O[C@H]3/C=C\1C` [BRIALALEPOLIDE B], for which the result in the experiment with RAW264.7 and with Caco-2 [4] was Active. Also, the Activity result was “Dose-dependent effect” with Caco-2 [2] and 50% in the experiment with Caco-2 [5].

Consider `CCCCCCCC(=O)O[C@@H]1C[C@H](O)[C@@]2(C)C=C[C@@H](OC(C)=O)[C@@](C)(O)[C@@H]2[C@H](OC(C)=O)[C@]23O[C@@]2(C)C(=O)O[C@H]3/C=C\1C` [BRIALALEPOLIDE C], for which the Activity with Caco-2 [6] was 50%; in the experiment with Caco-2 [2] it was “Dose-dependent effect”; in the experiment with Caco-2 [3], 75%. Besides, the outcome in the experiment on RAW264.7 and in the experiment with Caco-2 [4] was Active.
